Columns and labels:
MDA-MB-435 = experiment: Cytotoxicity against human MDA-MB-435 cells incubated for 72 hrs by MTT assay; type: functional, cell-based; conditions: MDA-MB-435, 72 h
Procedure, shortened: (§1)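 Cells were kept in DMEM (MDA-MB-435, MCF7, LNCaP) or RPMI (HT29, HCT116) with 10% heat-inactivated FBS and 2 mM L-glutamine, subconfluent and in exponential growth. They were seeded, allowed to adhere overnight, then exposed continuously to compound (10 mM DMSO stock) for 72 h. MTT was added to 0.3 mg/mL final for 3–4 h at 37 °C, formazan was dissolved in DMSO, and absorbance was read at 570 nm. Runs were in triplicate; IC50 came from log concentration versus percent cell kill.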

MCF7 = experiment: Cytotoxicity against human MCF7 cells incubated for 72 hrs by MTT assay; type: functional, cell-based; conditions: MCF7, 72 h; procedure, shortened: as §1
HEY = experiment: Cytotoxicity against human HEY cells incubated for 72 hrs by MTT assay; type: functional, cell-based
SK-BR-3 = experiment: Cytotoxicity against human SKBR3 cells incubated for 72 hrs by MTT assay; type: functional, cell-based; conditions: SK-BR-3, 72 h
HCT-116 [1] = experiment: Cytotoxicity against p53 expressing human HCT116 cells incubated for 72 hrs by MTT assay; type: functional, cell-based; conditions: HCT-116, 72 h; procedure, shortened: as §1
[2] = target: Receptor tyrosine-protein kinase erbB-2 (Homo sapiens) (UniProt P04626); experiment: Inhibition of ErbB2 at 10 uM incubated for 60 mins using poly(Glu,Tyr)4:1 substrate and 10 uM ATP by ELISA
Procedure, shortened: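 ELISA with Poly(Glu,Tyr)4:1 (20 μg/mL) precoated as substrate and 10 μM ATP, in 50 mM HEPES pH 7.4, 20 mM MgCl2, 0.1 mM MnCl2, 0.2 mM Na3VO4, 1 mM DTT. Compound was tested at 10 μM, in duplicate. Kinase reaction ran 60 min at 37 °C. Phosphotyrosine was detected with PY99 and HRP anti-mouse IgG, developed with o-phenylenediamine/H2O2, stopped with H2SO4 and read at 492 nm. Inhibition = [1 − A492 treated/A492 control] × 100%. References: lapatinib (ErbB2) and PP2 (Src), each at 10 μM.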

HCT-116 [3] = experiment: Cytotoxicity against p53 deficient human HCT116 cells incubated for 72 hrs by MTT assay; type: functional, cell-based; conditions: HCT-116, 72 h; procedure, shortened: as §1
[4] = target: T1, Human immunodeficiency virus type 1 integrase (Human immunodeficiency virus 1, UniProt Q7ZJM1); experiment: Inhibition of HIV1 integrase strand transfer activity using [32P]-labeled linear oligonucleotide substrate
[5] = target: T1, Human immunodeficiency virus type 1 integrase; experiment: Inhibition of HIV1 integrase 3'-processing activity using [32P]-labeled linear oligonucleotide substrate

Sequence of Receptor tyrosine-protein kinase erbB-2 (Homo sapiens) (P04626 whole entry): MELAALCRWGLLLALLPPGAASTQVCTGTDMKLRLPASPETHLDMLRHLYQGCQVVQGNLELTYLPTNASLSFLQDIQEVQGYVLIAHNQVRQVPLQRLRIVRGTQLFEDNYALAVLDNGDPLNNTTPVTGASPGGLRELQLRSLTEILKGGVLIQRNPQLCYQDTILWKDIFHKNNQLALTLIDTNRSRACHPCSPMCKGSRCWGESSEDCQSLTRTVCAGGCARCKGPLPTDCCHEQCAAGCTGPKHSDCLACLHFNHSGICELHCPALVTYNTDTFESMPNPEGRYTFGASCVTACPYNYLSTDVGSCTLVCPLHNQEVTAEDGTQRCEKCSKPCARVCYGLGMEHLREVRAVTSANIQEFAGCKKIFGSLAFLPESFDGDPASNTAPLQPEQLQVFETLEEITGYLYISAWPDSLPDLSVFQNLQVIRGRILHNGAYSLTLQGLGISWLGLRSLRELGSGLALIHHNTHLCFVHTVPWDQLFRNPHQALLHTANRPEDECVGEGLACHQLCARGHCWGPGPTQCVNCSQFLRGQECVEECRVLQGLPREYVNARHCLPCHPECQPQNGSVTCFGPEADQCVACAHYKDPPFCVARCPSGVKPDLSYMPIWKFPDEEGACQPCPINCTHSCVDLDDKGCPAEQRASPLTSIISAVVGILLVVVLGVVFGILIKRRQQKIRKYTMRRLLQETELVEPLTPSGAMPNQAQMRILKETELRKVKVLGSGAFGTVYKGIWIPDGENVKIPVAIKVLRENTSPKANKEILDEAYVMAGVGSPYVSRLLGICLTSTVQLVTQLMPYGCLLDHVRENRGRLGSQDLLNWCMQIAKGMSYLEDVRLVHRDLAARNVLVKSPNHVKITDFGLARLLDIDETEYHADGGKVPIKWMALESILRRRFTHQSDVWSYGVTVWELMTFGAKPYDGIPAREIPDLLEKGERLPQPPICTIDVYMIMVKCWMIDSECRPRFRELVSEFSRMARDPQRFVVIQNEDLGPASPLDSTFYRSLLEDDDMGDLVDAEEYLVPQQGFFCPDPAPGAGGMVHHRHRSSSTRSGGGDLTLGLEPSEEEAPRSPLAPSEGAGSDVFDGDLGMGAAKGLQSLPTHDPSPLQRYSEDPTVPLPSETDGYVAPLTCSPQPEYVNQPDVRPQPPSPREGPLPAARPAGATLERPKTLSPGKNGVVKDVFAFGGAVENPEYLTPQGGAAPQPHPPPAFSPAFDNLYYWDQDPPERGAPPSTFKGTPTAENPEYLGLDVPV
T1 sequence (Q7ZJM1 whole entry): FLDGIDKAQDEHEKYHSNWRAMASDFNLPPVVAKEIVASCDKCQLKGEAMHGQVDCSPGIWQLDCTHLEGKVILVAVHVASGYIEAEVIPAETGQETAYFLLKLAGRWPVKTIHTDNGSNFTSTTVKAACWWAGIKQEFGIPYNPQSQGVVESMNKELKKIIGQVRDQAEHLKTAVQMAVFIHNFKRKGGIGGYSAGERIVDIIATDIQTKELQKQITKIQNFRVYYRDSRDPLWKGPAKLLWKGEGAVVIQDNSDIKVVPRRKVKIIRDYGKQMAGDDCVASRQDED

| inhibition [2] [%] | IC50 [4] [µM] | IC50 [5] [µM] | Compound | IC50 (MDA-MB-435) [µM] | IC50 (MCF7) [µM] | IC50 (HEY) [µM] | IC50 (SK-BR-3) [µM] | IC50 (HCT-116 [1]) [µM] | IC50 (HCT-116 [3]) [µM] |
| --- | --- | --- | --- | --- | --- | --- | --- | --- | --- |
| – | – | – | N[C@H]1CC[C@H](Nc2c(C(=O)NCc3ccc(Oc4ccccc4)cc3)nc(Br)c3cccnc23)CC1 | 4 | 7.9 | 9 | – | – | – |
| 0 | – | – | N[C@H]1CC[C@H](Nc2c(C(=O)NCc3ccccc3)nc(Br)c3cccnc23)CC1 | 7 | – | 8 | 8 | 7 | – |
| – | – | – | C[C@H](NC(=O)c1nc(Br)c2cccnc2c1N[C@H]1CC[C@H](N)CC1)c1ccc(F)cc1 | > 10 | – | > 10 | 9 | > 10 | – |
| – | – | – | N[C@H]1CC[C@H](Nc2c(C(=O)NCc3ccco3)nc(Br)c3cccnc23)CC1 | > 10 | – | > 10 | 10 | > 10 | – |
| – | > 100 | > 100 | O=C(NCc1ccc(F)cc1)c1nc(Br)c2cccnc2c1NCc1ccc(F)cc1 | > 20 | – | – | – | > 20 | > 20 |
| – | > 100 | > 100 | NCCNc1c(C(=O)NCc2ccc(F)cc2)nc(Br)c2cccnc12 | 12 | 6 | – | – | > 20 | > 20 |
| 92 | – | – | CS(=O)(=O)CCNCc1ccc(-c2ccc3ncnc(Nc4ccc(OCc5cccc(F)c5)c(Cl)c4)c3c2)o1 | – | – | – | – | – | – |
| 0 | – | – | N[C@H]1CC[C@H](Nc2c(C(=O)NCc3ccc4c(c3)OCO4)nc(Br)c3cccnc23)CC1 | 7 | – | 4 | 6 | 7 | – |
| – | – | – | N[C@H]1CC[C@H](Nc2c(C(=O)NCc3cccc(C(F)(F)F)c3)nc(Br)c3cccnc23)CC1 | 4.2 | 15 | 12 | – | – | – |
| – | – | – | COC(=O)c1nc(Br)c2cccnc2c1N[C@H]1CC[C@H](N)CC1 | > 20 | > 20 | > 20 | – | – | – |
| 0 | – | – | COc1cccc(CNC(=O)c2nc(Br)c3cccnc3c2N[C@H]2CC[C@H](N)CC2)c1 | 7 | – | 7 | 6 | 6 | – |
| – | > 111 | > 111 | C[C@@H](Nc1c(C(=O)NCc2ccc(F)cc2)nc(Br)c2cccnc12)c1ccccc1 | > 20 | – | – | – | > 20 | > 20 |
| – | – | – | N[C@H]1CC[C@H](Nc2c(C(=O)NC3CCCCC3)nc(Br)c3cccnc23)CC1 | > 10 | 5.2 | 5.2 | 4.2 | > 10 | – |
| – | > 100 | > 100 | CNc1c(C(=O)NCc2ccc(F)cc2)nc(Br)c2cccnc12 | > 20 | – | – | – | > 20 | > 20 |
| – | > 100 | > 100 | O=C(NCc1ccc(F)cc1)c1nc(Br)c2cccnc2c1NCCCNc1c(C(=O)NCc2ccc(F)cc2)nc(Br)c2cccnc12 | > 20 | – | – | – | > 20 | > 20 |
| – | – | – | CN(C)c1ccc(CNC(=O)c2nc(Br)c3cccnc3c2N[C@H]2CC[C@H](N)CC2)cc1 | 4 | 5 | 5.3 | – | – | – |
| – | > 100 | > 100 | O=C(NCc1ccc(F)cc1)c1nc(Br)c2cccnc2c1NCc1ccccc1 | > 20 | – | – | – | > 20 | > 20 |
| – | – | – | N[C@H]1CC[C@H](Nc2c(C(=O)NCc3cccs3)nc(Br)c3cccnc23)CC1 | 4.1 | 7.3 | 11 | – | – | – |
| – | – | – | N[C@H]1CC[C@H](Nc2c(C(=O)NCc3ccccn3)nc(Br)c3cccnc23)CC1 | 4 | 15 | > 20 | – | – | – |
| – | > 111 | > 111 | C[C@H](Nc1c(C(=O)NCc2ccc(F)cc2)nc(Br)c2cccnc12)c1ccccc1 | > 20 | – | – | – | > 20 | > 20 |
| – | – | – | N[C@H]1CC[C@H](Nc2c(C(=O)NCc3ccc(F)cc3)nc(N3CCCCC3)c3cccnc23)CC1 | 5 | 5 | – | > 10 | 8 | 8.5 |
